In ChEMBL document CHEMBL1926596, “Synthesis and antimalarial evaluation of novel isocryptolepine derivatives” (Bioorg Med Chem, 2011):
Where a name gives a salt, the structure may show the parent alone.

Assays:
[1] = system: Plasmodium falciparum; test: Antimalarial activity against chloroquine-sensitive Plasmodium falciparum 3D7 infected in human erythrocytes assessed as inhibition of [3H]hypoxanthine incorporation after 48 hrs by beta liquid scintillation counting method; type: functional, organism-based
Summary of the method: (§1)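 Hydrochloride salts, from DMSO/water stocks (final DMSO <0.05%), added in triplicate to parasites cultured in RPMI 1640 HEPES with L-glutamine, gentamicin, hypoxanthine and 10% pooled human plasma at 37 °C under 3–9% oxygen. Radiolabel was added, then 48 h incubation, freeze-thaw, filtermat harvest and scintillation counting. Uninfected and infected drug-free controls were included. IC50 came from nonlinear regression of log-dose–response curves, with at least 3 separate runs.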

[2] = system: Plasmodium falciparum; test: Antimalarial activity against chloroquine-resistant Plasmodium falciparum W2mef infected in human erythrocytes assessed as inhibition of [3H]hypoxanthine incorporation after 48 hrs by beta liquid scintillation counting method; type: functional, organism-based; summary of the method: as §1
[3] = system: NIH3T3; test: Cytotoxicity against mouse 3T3 cells after 48 hrs by MTT assay; type: cell-based; details: NIH3T3, 48 h
Summary of the method: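 Cells seeded at 7500 per well on 1% gelatine-coated plates 24 h before testing (37 °C, 5% CO2, humidified). Test agents given as hydrochloride salts in DMSO/water stocks, diluted in RPMI, serially diluted, added in quadruplicate, with vehicle and drug-free controls. After 48 h, MTT (1 mg/mL in RPMI) for 60 min, DMSO solubilisation, absorbance 595 nm. At least three separate runs; IC50 by non-linear regression after DMSO correction.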

[4] = Selectivity index, ratio of IC50 for mouse 3T3 cells to IC50 for chloroquine-resistant Plasmodium falciparum W2mef; type: toxicity, cell-based, NIH3T3; details: read-out: Ratio IC50
Summary of the method: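 The ratio uses the W2mef antiplasmodial IC50 and the IC50 in 3T3 mouse embryonic fibroblasts. Cells were seeded 24 h earlier at 7500/well on 1% gelatine, 37 °C, 5% CO2. Serial dilutions were added in quadruplicate with a vehicle control for 48 h. MTT (1 mg/mL, 60 min, 37 °C) was solubilised in DMSO and read at 595 nm. IC50 came from nonlinear regression after DMSO correction, with at least 3 runs.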

[5] = system: Plasmodium falciparum; test: Antimalarial activity against Plasmodium falciparum K1; type: functional, organism-based

SMILES	IC50 [1] [nM]	IC50 [2] [nM]	IC50 [3] [nM]	selectivity ratio [4]	IC50 [5] [nM]
Cn1cc2c3ccccc3nc-2c2ccc(Cl)cc21	130	316	2260	7.3	
Cc1ccc2c3cn(C)c4ccccc4c-3nc2c1	448	760	2070	2.7	
Cn1cc2c3cc(Br)ccc3nc-2c2ccccc21	85	184	1970	11	
Cn1cc2c3cc(Br)ccc3nc-2c2cc(Cl)ccc21	57	85	9000	106	
Cn1cc2c3cc(Br)ccc3nc-2c2cc(Br)ccc21	127	112	2580	23	
Cn1cc2c3cc(Br)ccc3nc-2c2ccc(Cl)cc21	50	100	2640	26	
Cc1cc2nc3c4ccccc4n(C)cc-3c2cc1Br	62	131	2500	19	
Cn1cc2c3cc(Cl)ccc3nc-2c2ccccc21	117	218	2100	9.6	
Cn1c2c3cc(Br)ccc3nc-2cc2cc(Br)ccc21					49
CCN(CC)CCCC(C)Nc1ccnc2cc(Cl)ccc12 (centres undefined) [CHLOROQUINE]			72000		
Cn1cc2c3ccccc3nc-2c2ccccc21 [ISOCRYPTOLEPINE HYDROCHLORIDE]	665	1180	2190	1.9	
CCCCN(CCCC)CC(O)c1cc(Cl)cc2c1-c1ccc(Cl)cc1/C2=C/c1ccc(Cl)cc1 (centres undefined) [LUMEFANTRINE]		56			
